In ChEMBL document CHEMBL1955854, “New retinoid derivatives as back-ups of Adarotene” (Bioorg Med Chem, 2012):

Key:
[1] = Chemical stability in aqueous buffer containing 5% DMSO and 5% tween 80 at pH 7.4 assessed as compound recovery in anoxic conditions after 24 hrs by UPLC analysis; type: physicochemical; details: read-out: Stability
Outline: (§1)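 Stability at 37 °C in aqueous buffer with 5% DMSO and 5% Tween 80 at pH 1.2, 6.8 or 7.4; percent recovery by HPLC/UPLC on BEH C18 column, water+0.1% TFA/acetonitrile gradient from 40% to 95% acetonitrile over 8 min, room temperature.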

[2] = Chemical stability in aqueous buffer containing 5% DMSO and 5% tween 80 at pH 1.2 assessed as compound recovery in anoxic conditions after 12 hrs by UPLC analysis; type: physicochemical; details: pH 1.2, 12 h; outline: as §1
NCI-H460 = assay: Antiproliferative activity against human NCI-H460 cells incubated for 24 hrs drug exposure measured after 48 hrs of recovery by sulforhodamine B assay; type: functional, cell-based
[3] = Chemical stability in aqueous buffer containing 5% DMSO and 5% tween 80 at pH 6.8 assessed as compound recovery in anoxic conditions after 24 hrs by UPLC analysis; type: physicochemical; details: read-out: Stability; outline: as §1
[4] = Solubility in water; type: physicochemical; details: buffer
[5] = Chemical stability in aqueous buffer containing 5% DMSO and 5% tween 80 at pH 1.2 assessed as compound recovery in anoxic conditions after 3 hrs by UPLC analysis; type: physicochemical; details: read-out: Stability; outline: as §1
Plasma [6] = assay: Prodrug conversion in mouse plasma assessed as drug concentration at 6 hrs in presence of esterase inhibitor PMSF; type: ADME, cell-free
Outline: (§2)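 Prodrugs already shown stable at pH 1.2, 6.8 and 7.4 were incubated in murine plasma and sampled over time up to 6 h. A parallel incubation used murine plasma pretreated with the esterase inhibitor PMSF (phenylmethyl sulfonyl fluoride).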

Plasma [7] = assay: Prodrug conversion in mouse plasma assessed as drug concentration at 6 hrs; type: ADME, cell-free; outline: as §2
Plasma [8] = assay: Prodrug conversion in mouse plasma assessed as drug concentration at 1 hr; type: ADME, cell-free; outline: as §2
Plasma [9] = assay: Prodrug conversion in mouse plasma assessed as drug concentration at 3 hrs; type: ADME, cell-free; outline: as §2
[10] = Chemical stability in aqueous buffer containing 5% DMSO and 5% tween 80 at pH 7.4 assessed as compound recovery in anoxic conditions after 6 hrs by UPLC analysis; type: physicochemical; details: read-out: Stability; outline: as §1
Plasma [11] = assay: Prodrug conversion in mouse plasma assessed as drug concentration at 0.5 hrs in presence of esterase inhibitor PMSF; type: ADME, cell-free
Outline: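 Prodrug incubated with murine plasma pretreated with the esterase inhibitor PMSF, run alongside untreated plasma; release of parent followed over time.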

A-431 = assay: Antiproliferative activity against human A431 cells incubated for 24 hrs drug exposure measured after 48 hrs of recovery by sulforhodamine B assay; type: functional, cell-based
Plasma [12] = assay: Prodrug conversion in mouse plasma assessed as drug concentration at 0.5 hrs; type: ADME, cell-free; outline: as §2
[13] = Chemical stability in aqueous buffer containing 5% DMSO and 5% tween 80 at pH 6.8 assessed as compound recovery in anoxic conditions after 6 hrs by UPLC analysis; type: physicochemical; details: read-out: Stability; outline: as §1

In the case of CCCCCCCCCCC(=O)Oc1ccc(-c2ccc(/C=C/C(=O)O)cc2)cc1C12CC3CC(CC(C3)C1)C2, the remaining at 24 h [1] is reported as over 99%, the Stability [2] is reported as “Stable” and the IC50 (NCI-H460) is reported as 1540 nM. For the same molecule, the remaining at 24 h [3] was over 99%, the solubility [4] was “Insoluble” and the remaining at 3 h [5] was over 99%.
In the case of CCCCC/C=C/C/C=C/CCCCCCCC(=O)Oc1ccc(-c2ccc(/C=C/C(=O)O)cc2)cc1C12CC3CC(CC(C3)C1)C2, the Stability [2] is reported as “Stable”, the IC50 (NCI-H460) is reported as 7800 nM and the solubility [4] is reported as “Insoluble”.
With NC1(C(=O)Oc2ccc(-c3ccc(/C=C/C(=O)O)cc3)cc2C23CC4CC(CC(C4)C2)C3)CC1.O=C(O)C(F)(F)F the remaining at 24 h [1] was 62%, the Drug metabolism (Plasma [6]) was 97.77% and the Stability [2] was “Stable”. For the same molecule, the Drug metabolism (Plasma [7]) was 96.31%, the Drug metabolism (Plasma [8]) was 96.87% and the IC50 (NCI-H460) was 100 nM. The Drug metabolism (Plasma [9]) was 96.66%, the remaining at 6 h [10] was 88% and the remaining at 24 h [3] was over 99%. For the same molecule, the solubility [4] was “Insoluble”, the Drug metabolism (Plasma [11]) was 87.31% and the IC50 (A-431) was 400 nM. The remaining at 3 h [5] was over 99% and the Drug metabolism (Plasma [12]) was 97.02%.
For O=C(O)/C=C/c1ccc(-c2ccc(OC(=O)C3CC3)c(C34CC5CC(CC(C5)C3)C4)c2)cc1, the remaining at 24 h [1] was over 99%, the Drug metabolism (Plasma [6]) was 99.76% and the Stability [2] was “Stable”. It also gave a Drug metabolism (Plasma [7]) of 100%, a Drug metabolism (Plasma [8]) of 100% and an IC50 (NCI-H460) of 850 nM. For the same molecule, the Drug metabolism (Plasma [9]) was 100%, the remaining at 24 h [3] was over 99% and the solubility [4] was “Insoluble”. It also gave a Drug metabolism (Plasma [11]) of 43.95%, a remaining at 3 h [5] of over 99% and a Drug metabolism (Plasma [12]) of 100%.
With CC(C)NC(=O)Oc1ccc(-c2ccc(/C=C/C(=O)O)cc2)cc1C12CC3CC(CC(C3)C1)C2 the remaining at 24 h [1] was over 99%, the Stability [2] was “Stable” and the IC50 (NCI-H460) was 5000 nM. For the same molecule, the remaining at 24 h [3] was over 99%, the solubility [4] was “Insoluble” and the remaining at 3 h [5] was over 99%.
With CNCCNC(=O)Oc1ccc(-c2ccc(/C=C/C(=O)O)cc2)cc1C12CC3CC(CC(C3)C1)C2.Cl the remaining at 24 h [1] was 36%, the Drug metabolism (Plasma [6]) was 17.55% and the Stability [2] was “Stable”. For the same molecule, the Drug metabolism (Plasma [7]) was 99.95%, the remaining at 6 h [13] was 92% and the Drug metabolism (Plasma [8]) was 99.8%. For the same molecule, the IC50 (NCI-H460) was 240 nM, the Drug metabolism (Plasma [9]) was 99.94% and the remaining at 6 h [10] was 76%. The remaining at 24 h [3] was 69%, the solubility [4] was “Insoluble” and the Drug metabolism (Plasma [11]) was 1.35%. For the same molecule, the IC50 (A-431) was 320 nM, the remaining at 3 h [5] was over 99% and the Drug metabolism (Plasma [12]) was 96.23%.
For O=C(O)/C=C/c1ccc(-c2ccc(OC(=O)NC3CCN(C(=O)OCc4ccccc4)CC3)c(C34CC5CC(CC(C5)C3)C4)c2)cc1, the remaining at 24 h [1] was over 99%, the Stability [2] was “Stable” and the IC50 (NCI-H460) was 5000 nM. For the same molecule, the remaining at 24 h [3] was over 99%, the solubility [4] was “Insoluble” and the remaining at 3 h [5] was over 99%.
With O=C(O)/C=C/c1ccc(-c2ccc(OC(=O)NCC(=O)O)c(C34CC5CC(CC(C5)C3)C4)c2)cc1 the remaining at 24 h [1] was over 99%, the Stability [2] was “Stable” and the IC50 (NCI-H460) was 3000 nM. For the same molecule, the remaining at 24 h [3] was over 99%, the solubility [4] was “Insoluble” and the remaining at 3 h [5] was over 99%.
With CCCCCCCCCCCNC(=O)Oc1ccc(-c2ccc(/C=C/C(=O)O)cc2)cc1C12CC3CC(CC(C3)C1)C2 the remaining at 24 h [1] was over 99%, the Stability [2] was “Stable” and the IC50 (NCI-H460) was 1390 nM. The remaining at 24 h [3] was over 99%, the solubility [4] was “Insoluble” and the remaining at 3 h [5] was over 99%.
With CC(C)C[C@H](NC(=O)Oc1ccc(-c2ccc(/C=C/C(=O)O)cc2)cc1C12CC3CC(CC(C3)C1)C2)C(=O)NCC(=O)O the remaining at 24 h [1] was over 99%, the Stability [2] was “Stable” and the IC50 (NCI-H460) was 3500 nM. For the same molecule, the remaining at 24 h [3] was over 99%, the solubility [4] was “Insoluble” and the remaining at 3 h [5] was over 99%.
